From ChEMBL document CHEMBL2321767, “Synthesis and anticonvulsant activity of bioisosteres of trimethadione, N-derivative-1,2,3-oxathiazolidine-4-one-2,2-dioxides from α-hydroxyamides” (Bioorg Med Chem, 2013)
Activity calls are given as the source filed them.

Tests used:
Mus musculus [1] = test: Anticonvulsant activity in Swiss albino mouse assessed as protection against scPTZ-induced tonic-clonic seizures at 100 mg/kg, ip measured after 4 hrs relative to control; format: functional, organism-based; design: dose 100 mg/kg
Summary of the method: (§1)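 Adult male Swiss albino mice (18–25 g) given test substance ip at 30 or 100 mg/kg in 30% PEG 400/10% water. At 0.5 or 4 h, PTZ 85 mg/kg sc (0.5% in 0.9% saline) into the posterior midline. Mice observed 30 min. Protection means no threshold seizure, i.e. no clonic spasm lasting ≥5 s. Scored as protected/tested, 2 mice per group.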

Mus musculus [2] = test: Anticonvulsant activity in Swiss albino mouse assessed as protection against maximal electric shock-induced tonic-clonic seizures at 30 mg/kg, ip measured after 4 hrs relative to control; format: functional
Summary of the method: (§2)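 Adult male Swiss albino mice (18–25 g) dosed ip with 30 or 100 mg/kg in 30% PEG 400/10% water, 0.01 mL/g. MES tested 0.5 and 4 h later: electroshock via ear clips. Protection means no hind-limb tonic extension. Result reported as mice protected out of mice tested (3 per group).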

Mus musculus [3] = test: Neurotoxicity against Swiss albino mouse at 100 mg/kg, ip measured after 0.5 hrs by rotarod test; format: toxicity, organism-based; design: dose 100 mg/kg, route intraperitoneal; settings: in vivo
Summary of the method: (§3)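 Male Swiss albino mice (18–25 g) dosed ip at 30 or 100 mg/kg in 30% PEG 400/10% water. Minimal neurotoxicity checked on the rotarod 0.5 and 4 h after dosing, as failure to keep balance on the rotating rod. Reported as affected/tested, 5 mice per group.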

Mus musculus [4] = test: Anticonvulsant activity in Swiss albino mouse assessed as protection against maximal electric shock-induced tonic-clonic seizures at 100 mg/kg, ip measured after 4 hrs relative to control; format: functional, organism-based; design: dose 100 mg/kg; summary of the method: as §2
Mus musculus [5] = test: Anticonvulsant activity in Swiss albino mouse assessed as protection against scPTZ-induced tonic-clonic seizures at 100 mg/kg, ip measured after 0.5 hrs relative to control; format: functional, organism-based; design: dose 100 mg/kg; summary of the method: as §1
Mus musculus [6] = test: Neurotoxicity against Swiss albino mouse at 30 mg/kg, ip measured after 4 hrs by rotarod test; format: toxicity, organism-based; design: dose 30 mg/kg, route intraperitoneal; settings: in vivo; summary of the method: as §3
Mus musculus [7] = test: Anticonvulsant activity in Swiss albino mouse assessed as protection against maximal electric shock-induced tonic-clonic seizures at 30 mg/kg, ip measured after 0.5 hrs relative to control; format: functional, organism-based; design: dose 30 mg/kg; summary of the method: as §2
Mus musculus [8] = test: Anticonvulsant activity in Swiss albino mouse assessed as protection against scPTZ-induced tonic-clonic seizures at 30 mg/kg, ip measured after 0.5 hrs relative to control; format: functional, organism-based; design: dose 30 mg/kg; summary of the method: as §1
Mus musculus [9] = test: Neurotoxicity against Swiss albino mouse at 100 mg/kg, ip measured after 4 hrs by rotarod test; format: toxicity, organism-based; design: dose 100 mg/kg, route intraperitoneal; settings: in vivo; summary of the method: as §3
Mus musculus [10] = test: Anticonvulsant activity in Swiss albino mouse assessed as protection against maximal electric shock-induced tonic-clonic seizures at 100 mg/kg, ip measured after 0.5 hrs relative to control; format: functional; summary of the method: as §2
Mus musculus [11] = test: Anticonvulsant activity in Swiss albino mouse assessed as protection against scPTZ-induced tonic-clonic seizures at 30 mg/kg, ip measured after 4 hrs relative to control; format: functional, organism-based; design: dose 30 mg/kg; summary of the method: as §1
Mus musculus [12] = test: Neurotoxicity against Swiss albino mouse at 30 mg/kg, ip measured after 0.5 hrs by rotarod test; format: toxicity, organism-based; design: dose 30 mg/kg, route intraperitoneal; settings: in vivo; summary of the method: as §3
Mus musculus [13] = test: Toxicity against Swiss albino mouse assessed as mortality at 30 to 100 mg/kg, ip; format: organism-based; design: dose 30-100 mg/kg, route intraperitoneal; settings: in vivo
Summary of the method: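 Adult male Swiss albino mice (18–25 g; 12 h light/dark cycle, free food and water) were dosed ip at 30 and 100 mg/kg in 30% PEG 400 and 10% water, 0.01 mL/g body weight. Testing was at 0.5 and 4 h in the MES, scPTZ and RotoRod assays, with deaths recorded during these assays.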

Mus musculus [14] = test: Anticonvulsant activity in ip dosed Swiss albino mouse assessed as protection against maximal electric shock-induced tonic-clonic seizures measured up to 4 hrs; format: functional
Summary of the method: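 Male Swiss albino mice given test substances ip in 30% PEG 400/10% water. Various doses, each group of six mice, tested by MES at the maximal time effect. Protection means no hind-limb tonic extension after ear-clip electroshock. ED50 and 95% confidence intervals computed by the Litchfield–Wilcoxon method.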

Mus musculus [15] = test: Anticonvulsant activity in ip dosed Swiss albino mouse assessed as time of maximal protection against maximal electric shock-induced tonic-clonic seizures; format: functional
Summary of the method: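 Ip-dosed male Swiss albino mice (vehicle 30% PEG 400/10% water) tested in the MES test (ear-clip electroshock, endpoint abolition of hind-limb tonic extension) at several times after dosing. The maximal time effect is the time of peak protection.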

Mus musculus [16] = species: Mus musculus; test: Ratio of trimathadione ED50 to compound ED50 for protection against maximal electric shock-induced tonic-clonic seizures in Swiss albino mouse; format: functional
Mus musculus [17] = species: Mus musculus; test: Ratio of valproic acid ED50 to compound ED50 for protection against maximal electric shock-induced tonic-clonic seizures in Swiss albino mouse; format: functional
Mus musculus [18] = species: Mus musculus; test: Ratio of phenytoin ED50 to compound ED50 for protection against maximal electric shock-induced tonic-clonic seizures in Swiss albino mouse; format: functional

| SMILES | Activity (Mus musculus [1]) | Activity (Mus musculus [2]; route intraperitoneal) [%] | Activity (Mus musculus [3]) | Activity (Mus musculus [4]) | Activity (Mus musculus [5]) | Activity (Mus musculus [6]) | Activity (Mus musculus [7]) | Activity (Mus musculus [8]) | Activity (Mus musculus [9]) | Activity (Mus musculus [10]) | Activity (Mus musculus [11]) | Activity (Mus musculus [12]) | Activity (Mus musculus [13]) | Activity (Mus musculus [2]) | ED50 (Mus musculus [14]) [mg/kg] | Time (Mus musculus [15]) [h] | Activity (Mus musculus [10]; route intraperitoneal) [%] | Ratio ED50 (Mus musculus [16]) | Ratio ED50 (Mus musculus [17]) | Ratio ED50 (Mus musculus [18]) |
| --- | --- | --- | --- | --- | --- | --- | --- | --- | --- | --- | --- | --- | --- | --- | --- | --- | --- | --- | --- | --- |
| CCCNC(=O)C(C)(C)O | inactive | 100 | Non-toxic | inactive | inactive | Non-toxic | Active | inactive | Non-toxic | Active | inactive | Non-toxic | Non-toxic |  |  |  |  |  |  |  |
| CC1(C)OS(=O)(=O)N(CCc2ccccc2)C1=O | Active |  | Non-toxic | Active | Active | Non-toxic | Active | Active | Non-toxic | Active | inactive | Non-toxic | Non-toxic | Active | 91.1 | 2 |  |  |  |  |
| CC(C)(O)C(=O)NCCc1ccccc1 | Active |  | Non-toxic | Active | Active | Non-toxic | Active | inactive | Non-toxic |  | inactive | Non-toxic | Non-toxic | Active | 53.9 | 1 | 100 |  |  |  |
| CCCCN1C(=O)C(C)(C)OS1(=O)=O | Active |  | Non-toxic | Active | inactive | Non-toxic | Active | Active | Non-toxic | inactive | Active | Non-toxic | Non-toxic | Active | 0.06 | 2 |  | 10000 | 4700 | 90 |
| CN1C(=O)OC(C)(C)C1=O [TRIMETHADIONE] |  |  |  |  |  |  |  |  |  |  |  |  |  |  | 627 | 0.5 |  |  |  |  |
| CC1(C)OS(=O)(=O)N(Cc2ccccc2)C1=O | inactive | 100 | Non-toxic | Active | Active | Non-toxic | Active | inactive | Non-toxic | Active | inactive | Non-toxic | Non-toxic |  | 15.1 | 4 |  | 40 | 19 |  |
| CC(C)(O)C(=O)NC1CCCCC1 | inactive | 100 | Non-toxic | Active | inactive | Non-toxic | Active | inactive | Non-toxic |  | inactive | Non-toxic | Non-toxic |  | 25.2 | 0.5 | 100 |  |  |  |
| O=C1NC(=O)C(c2ccccc2)(c2ccccc2)N1 [PHENYTOIN] |  |  |  |  |  |  |  |  |  |  |  |  |  |  | 5.54 | 1 |  |  |  |  |
| CCCCNC(=O)C(O)(c1ccccc1)c1ccccc1 | inactive | 100 | Non-toxic | Active | inactive | Non-toxic | Active | inactive | Non-toxic |  | inactive | Non-toxic | Non-toxic |  |  |  | 100 |  |  |  |
| CCCN1C(=O)C(C)(C)OS1(=O)=O | inactive |  | Non-toxic | Active | inactive | Non-toxic | Active | inactive | Non-toxic | Active | inactive | Non-toxic | Non-toxic | inactive |  |  |  |  |  |  |
| CC(C)(O)C(=O)NCc1ccccc1 | Active |  | Non-toxic | inactive | Active | Non-toxic | Active | Active | Non-toxic |  | inactive | Non-toxic | Non-toxic | Active | 9.1 | 0.25 | 100 |  | 30 |  |
| CCCCNC(=O)C(C)(C)O | Active |  | Non-toxic | Active | inactive | Non-toxic | inactive | Active | Non-toxic |  | Active | Non-toxic | Non-toxic | Active | 44.6 | 6 | 100 |  |  |  |
